Assay results reported in ChEMBL document CHEMBL1152413, “Glucose-based spiro-heterocycles as potent inhibitors of glycogen phosphorylase” (Bioorg Med Chem, 2009).
pIC50, pKi: −log10 of the molar value. The source made the active and inactive calls. The calls are words filed in the database; no cut-off is given here.

Experiments:
[1] = target: T1, Glycogen phosphorylase, muscle form (Oryctolagus cuniculus, UniProt P00489); assay: Inhibition of rabbit muscle glycogen phosphorylase b by Lineweaver-Burke plot analysis
T1 sequence (P00489 whole entry): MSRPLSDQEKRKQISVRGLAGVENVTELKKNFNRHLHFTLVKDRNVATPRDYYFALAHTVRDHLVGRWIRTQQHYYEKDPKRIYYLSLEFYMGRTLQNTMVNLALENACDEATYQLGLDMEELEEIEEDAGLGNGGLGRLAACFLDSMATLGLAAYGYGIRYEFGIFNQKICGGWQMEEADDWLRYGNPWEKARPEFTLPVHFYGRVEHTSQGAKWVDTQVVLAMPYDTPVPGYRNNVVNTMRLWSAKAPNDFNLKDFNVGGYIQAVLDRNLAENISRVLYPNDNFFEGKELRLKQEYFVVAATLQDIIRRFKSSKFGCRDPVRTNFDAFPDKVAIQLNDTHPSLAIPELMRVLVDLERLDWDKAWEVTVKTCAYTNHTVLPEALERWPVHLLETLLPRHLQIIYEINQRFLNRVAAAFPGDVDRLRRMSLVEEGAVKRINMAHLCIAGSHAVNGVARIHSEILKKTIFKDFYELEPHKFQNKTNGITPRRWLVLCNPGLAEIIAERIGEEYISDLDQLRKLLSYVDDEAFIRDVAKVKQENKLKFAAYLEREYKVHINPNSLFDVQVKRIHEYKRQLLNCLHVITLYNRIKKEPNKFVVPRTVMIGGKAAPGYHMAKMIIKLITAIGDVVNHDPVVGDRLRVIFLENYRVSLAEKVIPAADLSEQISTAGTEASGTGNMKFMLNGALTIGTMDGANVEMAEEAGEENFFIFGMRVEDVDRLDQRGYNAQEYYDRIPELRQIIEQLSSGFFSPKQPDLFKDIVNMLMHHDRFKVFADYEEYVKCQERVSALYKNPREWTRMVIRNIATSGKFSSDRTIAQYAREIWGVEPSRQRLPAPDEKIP
Method in brief: (§1)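 Glycogen phosphorylase b isolated from rabbit skeletal muscle (Fischer–Krebs method with dithiothreitol in place of L-cysteine), recrystallized at least three times. Assayed in glycogen-synthesis direction with α-D-glucose-1-phosphate 2–20 mM, glycogen 1% w/v and AMP 1 mM held constant. Inhibitors were dissolved in DMSO and diluted into 50 mM triethanolamine, 1 mM EDTA, 1 mM DTT, keeping final DMSO below 1%. Activities were analysed as Lineweaver–Burk plots by nonlinear fitting.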

[2] = target: T2, Glycogen phosphorylase, muscle form (Oryctolagus cuniculus) (UniProt P00489); assay: Inhibition of rabbit muscle glycogen phosphorylase b at 625 uM by Lineweaver-Burke plot analysis; method in brief: as §1
T2 sequence (whole entry): T1 sequence (P00489 whole entry)

[3] = target: T1, Glycogen phosphorylase, muscle form
[4] = Solubility in DMSO; format: physicochemical
[5] = target: T2, Glycogen phosphorylase, muscle form (Oryctolagus cuniculus); assay: Inhibition of rabbit muscle glycogen phosphorylase b at 312.5 uM by Lineweaver-Burke plot analysis; method in brief: as §1

Q: With `O=[N+]([O-])c1ccc(/C(=N/O)S[C@@H]2O[C@H](CO)[C@@H](O)[C@H](O)[C@H]2O)cc1` as the compound, how does the pIC50 [1] read?
A: Its pIC50 is under 2.00.

Q: Which inhibition [2] does the source give for `N#Cc1ccc(/C(=N/O)S[C@@H]2O[C@H](CO)[C@@H](O)[C@H](O)[C@H]2O)cc1` here?
A: The inhibition was “inactive”.

Q: With `COc1ccc(C2=NO[C@]3(O[C@H](CO)[C@@H](O)[C@H](O)[C@H]3O)S2)cc1` as the compound, how does the pKi [3] read?
A: Its pKi is 5.09.

Q: With `OC[C@H]1O[C@]2(ON=C(c3ccc(-c4ccccc4)cc3)S2)[C@H](O)[C@@H](O)[C@@H]1O` as the compound, how does the pIC50 [1] read?
A: Its pIC50 is 3.60.

Q: With `OC[C@H]1O[C@@H](S/C(=N\O)c2ccc3ccccc3c2)[C@H](O)[C@@H](O)[C@@H]1O` as the compound, how does the solubility [4] read?
A: The solubility was “Insoluble”.

Q: For `OC[C@H]1O[C@@H](S/C(=N\O)c2ccc(-c3ccccc3)cc2)[C@H](O)[C@@H](O)[C@@H]1O`, which solubility [4] is on record?
A: Its solubility is “Insoluble”.

Q: With `N#Cc1ccc(C2=NO[C@]3(O[C@H](CO)[C@@H](O)[C@H](O)[C@H]3O)S2)cc1` as the compound, how does the pIC50 [1] read?
A: The pIC50 was 3.15.

Q: For `OC[C@H]1O[C@@]2(ON=C(c3ccncc3)S2)[C@H](O)[C@@H](O)[C@@H]1O`, which inhibition [2] is on record?
A: The inhibition was “inactive”.

Q: With `O=[N+]([O-])c1ccc(C2=NO[C@]3(O[C@H](CO)[C@@H](O)[C@H](O)[C@H]3O)S2)cc1` as the compound, how does the pIC50 [1] read?
A: Its pIC50 is 3.60.

Q: Which inhibition [2] does the source give for `O=[N+]([O-])c1ccc(/C(=N\O)N[C@@H]2O[C@H](CO)[C@@H](O)[C@H](O)[C@H]2O)cc1` here?
A: Its inhibition is “inactive”.

Q: Which inhibition [5] does the source give for `COc1ccc(/C(=N/O)S[C@@H]2O[C@H](CO)[C@@H](O)[C@H](O)[C@H]2O)cc1` here?
A: Its inhibition is “inactive”.

Q: With `OC[C@H]1O[C@]2(ON=C(c3ccc(F)cc3)S2)[C@H](O)[C@@H](O)[C@@H]1O` as the compound, how does the pKi [3] read?
A: The pKi was 4.32.

Q: For `OC[C@H]1O[C@@H](S/C(=N\O)c2ccncc2)[C@H](O)[C@@H](O)[C@@H]1O`, which inhibition [2] is on record?
A: The inhibition was “inactive”.

Q: With `N#Cc1ccc(/C(=N\O)N[C@@H]2O[C@H](CO)[C@@H](O)[C@H](O)[C@H]2O)cc1` as the compound, how does the pKi [3] read?
A: The pKi was 2.74.
